These results are taken from ChEMBL document CHEMBL1144560, “Synthesis of benzofuran scaffold-based potential PTP-1B inhibitors” (Bioorg Med Chem, 2007).

The source made the active and inactive calls. The rule behind the calls is not given here.

Experiment [1] addresses T1, Tyrosine-protein phosphatase non-receptor type 1 (Homo sapiens) (UniProt P18031).
T1 sequence (whole entry): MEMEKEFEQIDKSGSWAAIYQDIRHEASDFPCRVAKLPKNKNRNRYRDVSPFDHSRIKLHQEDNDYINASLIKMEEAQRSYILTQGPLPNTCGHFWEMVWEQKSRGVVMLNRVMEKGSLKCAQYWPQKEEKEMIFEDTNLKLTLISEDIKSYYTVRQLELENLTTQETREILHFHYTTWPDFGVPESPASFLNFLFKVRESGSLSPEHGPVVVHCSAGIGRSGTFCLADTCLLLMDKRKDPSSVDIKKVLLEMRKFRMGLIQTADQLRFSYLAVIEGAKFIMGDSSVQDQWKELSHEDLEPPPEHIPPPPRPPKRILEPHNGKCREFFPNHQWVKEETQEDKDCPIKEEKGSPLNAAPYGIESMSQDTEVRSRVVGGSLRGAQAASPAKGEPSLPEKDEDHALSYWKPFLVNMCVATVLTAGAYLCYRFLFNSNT
The experiment is described as follows: (§1) Inhibition of PTP1B at 100 uM. Put shortly:
(§2)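 Compound at 100 µM preincubated 10 min with PTP-1B, then 10 mM pNPP in 50 mM HEPES pH 7.0 with 1 mM DTT and 2 mM EDTA for 30 min at 37 °C. Stopped with 0.1 N NaOH. p-Nitrophenolate read at 410 nm (ε 1.78×10^4 M⁻¹cm⁻¹) to give residual activity. Mean of three independent experiments.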

The target of experiment [2] is T2, Tyrosine-protein phosphatase non-receptor type 1 (Homo sapiens, UniProt P18031).
T2 sequence (P18031 whole entry): T1 sequence (whole entry)
The experiment is described as follows: Inhibition of PTP1B in presence of 0.01% Triton X-100. An outline of the steps: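 0.01% Triton X-100 included during the 10-min preincubation of compound (10–100 µM) with PTP-1B. Then 10 mM pNPP in 50 mM HEPES pH 7.0, 1 mM DTT, 2 mM EDTA, 30 min at 37 °C, NaOH stop. Read at 410 nm (ε 1.78×10^4 M⁻¹cm⁻¹). IC50 and Ki derived.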

Experiment [3] has as its target T2, Tyrosine-protein phosphatase non-receptor type 1. The experiment is described as follows: Inhibition of PTP1B. An outline of the steps: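 No detergent present. Compounds at 10, 25, 50, 75 and 100 µM preincubated 10 min with PTP-1B, then 10 mM pNPP in 50 mM HEPES pH 7.0, 1 mM DTT, 2 mM EDTA, 30 min at 37 °C. NaOH stop. A410 converted to p-nitrophenolate (ε 1.78×10^4 M⁻¹cm⁻¹). IC50 and Ki derived.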

The target in experiment [4] is Tyrosine-protein phosphatase non-receptor type 1 (Homo sapiens) (UniProt P18031). The description is as §1. Put shortly:
as §2
This is another data set of the same source.

For `COc1ccc(/C(O)=C/C(=O)c2cc3ccoc3cc2O)cc1OC`, the inhibition (as a rule, how much of the control response was suppressed) in experiment [1] was 32.4%. Consider `O=C(/C=C(\O)c1ccc(CO)c(CO)c1)c1cc2ccoc2cc1O`, for which, in experiment [1], the inhibition was determined as 56.7%. Same read-out and setting: the value for `COc1ccc(/C(O)=C/C(=O)c2ccc3occc3c2O)cc1` was 24.3%; that for `COc1cc2occc2cc1C(=O)/C=C(\O)c1ccccc1` was 41.5%; that for `CC(=O)c1cc2oc(-c3coc4cc(C(C)=O)c(O)cc34)cc2cc1O` was 36.2%. Same read-out and setting: with `COc1ccc(-c2cc(=O)c3ccc4occc4c3o2)cc1` the figure was 22%. For `COc1ccc(/C(O)=C/C(=O)c2ccc3occc3c2OC)cc1`, the outcome in experiment [1] was inactive.

`CC(=O)c1cc2cc(-c3coc4cc(O)c(C(C)=O)cc34)oc2cc1O` came in with an inhibition in experiment [1] of 74.9%. Besides, in experiment [2], the IC50 (usually the point on the concentration scale where inhibition reaches its midpoint) turned out to be 91.3 µM and the inhibitory constant (Ki) (as a rule, the equilibrium dissociation constant of an inhibitor or competing ligand from its target) was determined as 61 µM. Also, in experiment [3], half-maximal inhibition (IC50) was put at 80 µM and the Ki turned out to be 37 µM.

Consider `COc1ccc(/C(O)=C/C(=O)c2cc3ccoc3cc2O)cc1`, for which, in experiment [1], the inhibition is 40.5%. Take `CC(=O)c1cc2ccoc2cc1O`: the inhibition in experiment [1] turned out to be 19%.

Regarding `COc1ccc2cc(-c3coc4c(C(C)=O)c(OC)ccc34)oc2c1C(C)=O`, the inhibition in experiment [1] is 54.6%.

In the case of `COc1cccc(-c2cc(=O)c3cc4ccoc4cc3o2)c1`, the result in experiment [1] was inactive.

In experiment [1], `O=C(/C=C(\O)c1ccccc1)c1cc2ccoc2cc1O` gave an inhibition of 24.3%. Still for that read-out and setting: with `O=c1cc(-c2ccc(CO)c(CO)c2)oc2cc3occc3cc12` the figure was 8.1%. Turning to `CC(=O)c1ccc2oc(-c3coc4ccc(C(C)=O)c(O)c34)cc2c1O`, in experiment [1], the inhibition was determined as 67.4%. Moreover, in experiment [2], the IC50 was found to be 58.8 µM and the Ki was 27.5 µM. In addition, in experiment [3], half-maximal inhibition (IC50) was put at 87 µM and the Ki was 35 µM. `COc1c(C(=O)/C=C(\O)c2ccccc2Cl)ccc2occc12` had an inhibition in experiment [1] of 27%. In experiment [1], `O=c1cc(-c2ccccc2)oc2cc3occc3cc12` returned an inhibition of 67.5%. For the same compound, in experiment [2], the IC50 came to 61.3 µM and the Ki was 45 µM. Further, in experiment [3], the IC50 is 94 µM and the affinity corresponds to a Ki of 57 µM. In experiment [1], `COc1ccc(-c2cc(=O)c3cc4ccoc4cc3o2)cc1` had an inhibition of 75.6%. Moreover, the IC50 came out at 68.8 µM in experiment [2] and 72.5 µM in experiment [3]. The inhibition constant Ki was found to be 36 µM in experiment [2] and 30 µM in experiment [3]. `COC(=O)c1ccc2oc(-c3coc4ccc(C(=O)OC)c(O)c34)cc2c1O` had an inhibition in experiment [1] of 55.5%. `COc1cccc(/C(O)=C/C(=O)c2cc3ccoc3cc2O)c1`: the result in experiment [1] was inactive.

As to `O=c1cc(-c2ccccc2)oc2c1ccc1occc12`, the inhibition in experiment [1] was 21%. Regarding `CC(=O)c1c(O)ccc2cc(-c3coc4c(C(C)=O)c(O)ccc34)oc12`, the inhibition in experiment [1] amounted to 72%. Further, the figures for the IC50 in experiment [2] and in experiment [3] were 56.3 µM and 75 µM, respectively. Moreover, the Ki in experiment [2] amounted to 54 µM; in experiment [3] it was 64 µM.

In the case of `O=C(/C=C(\O)c1ccccc1)c1ccc2occc2c1O`, the inhibition in experiment [1] stood at 40.5%.

For the compound SODIUM ORTHOVANAD, the inhibition in experiment [4] came to 56%. `COc1ccc(-c2cc(=O)c3cc4ccoc4cc3o2)cc1OC`: in experiment [1], the inhibition amounted to 24.3%. Still for that read-out and setting: the value for `COc1c(C(=O)/C=C(\O)c2ccc(CO)c(CO)c2)ccc2occc12` was 42.8%. Turning to `CC(=O)c1ccc2occc2c1O`, in experiment [1], the inhibition was found to be 21.6%.
